Compound activity: PubChem BioAssay, several laboratories
PP5 inh: PP5 (human) phosphatase inhibition; P53041; hit rate 0.18% among 320,000; purified PP5c, OMFP substrate fluorescence; inhibition, % at 6.7 µM; AID 1987;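 active = inhibition above the campaign's mean inhibition across all tested compounds plus 3 SD, cut at about 9.5% in these data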;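 also: 0% = DMSO only and 100% = 100 µM cantharidin control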
PREPL inhibitor: inhibitors of human prolyl oligopeptidase-like enzyme PREPL; Q4J6C6; recombinant PREPL, fluorescence polarization activity-based probe; inhibition, % at 5.96 µM; hit rate 0.68% among 320,000; in the data active = inhibition above about 43%;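 also: 0% = enzyme with DMSO and 100% = wells lacking enzyme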
Target sequence (Q4J6C6 whole entry, looked up): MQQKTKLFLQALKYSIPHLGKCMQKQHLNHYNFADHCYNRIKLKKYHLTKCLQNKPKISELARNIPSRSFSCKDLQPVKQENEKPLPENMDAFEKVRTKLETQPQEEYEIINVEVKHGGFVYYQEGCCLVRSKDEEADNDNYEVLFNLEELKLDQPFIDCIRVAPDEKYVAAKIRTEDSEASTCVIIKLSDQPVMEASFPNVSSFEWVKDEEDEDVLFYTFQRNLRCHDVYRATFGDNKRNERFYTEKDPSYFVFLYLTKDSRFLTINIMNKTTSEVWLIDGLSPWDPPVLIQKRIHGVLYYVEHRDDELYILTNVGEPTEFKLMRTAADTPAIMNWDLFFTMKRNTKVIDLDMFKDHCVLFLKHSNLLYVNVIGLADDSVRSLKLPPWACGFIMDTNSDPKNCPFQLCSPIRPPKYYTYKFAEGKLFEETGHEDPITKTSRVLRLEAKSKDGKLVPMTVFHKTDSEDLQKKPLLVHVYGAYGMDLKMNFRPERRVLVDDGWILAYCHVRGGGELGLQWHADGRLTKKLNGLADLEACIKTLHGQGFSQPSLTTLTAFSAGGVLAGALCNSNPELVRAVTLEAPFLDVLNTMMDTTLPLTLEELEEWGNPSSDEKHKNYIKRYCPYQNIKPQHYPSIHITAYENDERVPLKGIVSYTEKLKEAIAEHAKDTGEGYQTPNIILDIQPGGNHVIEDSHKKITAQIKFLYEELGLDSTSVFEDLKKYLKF
Fh CTSL1 inh: blocks F. hepatica cathepsin L1 in PFM18AAP counter-screen; inhibition, % at 5.96 µM; hit rate 0.49% among 300,000; recombinant F. hepatica cathepsin L1, Z-Leu-Arg-MCA fluorescence;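 active = inhibition above the mean of all tested compounds plus 3 SD, set per screening campaign, cut at about 17% in these data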;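 also: 0% = plate median of test compound wells and 100% = 1 µM Z-Phe-Ala-diazomethylketone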
PP1 counter: counter-screen for PP5 inhibitors: inhibitors of human PP1-alpha. purified PP1alpha, OMFP fluorescence. AID 2235. hit rate 0.9% among 320,000. inhibition, % at 6.7 µM;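 active = inhibition above the mean inhibition of all tested compounds plus 3 SD, computed separately for each screening campaign, cut at about 15% in these data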
UCH37 DUB inh: human UCH37 deubiquitinating enzyme inhibition | Q9Y5K5 | purified proteasome/UCH37, Ub-AMC cleavage fluorescence | hit rate 0.33% among 330,000 | inhibition, % (no concentration beside the values);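 active = mean inhibition over replicate wells above about 20%, limit read from the data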;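 also: 0% = compound-free wells with enzyme and 100% = wells lacking proteasome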
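assay system = human UCH37 enzyme supplied as purified proteasome complex | amount = proteasome at 0.15 nM in the dispensed enzyme solution | schedule = 30 min compound-proteasome preincubation then 25 min substrate reaction, room temperature | measured by = fluorescence, ex 355 nm, em 460 nm | benchmarks = no-proteasome wells (full inhibition) and compound-free wells (no inhibition)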
UBC13 polyUb: human UBC13 polyubiquitination inhibition; P61088; hit rate 0.47% among 330,000; UBC13 polyubiquitin chain formation, TR-FRET; inhibition, % at 20 µM; in the data active = inhibition above about 45%, passing the limit was not always enough
UCH37 confirm: reconfirmed inhibitor of human deubiquitinase UCH37. shares compounds with UCH37 DUB inh. Proteasome-bound UCH37, Ub-AMC cleavage fluorescence. inhibition, % at 20 µM. hit rate 27% among 480. AID 624100;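 active = average inhibition over replicates above about 50%, so the earlier screening hit is confirmed, limit read from the data; inactive = the rest, counted as false positives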;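 also: based on cleavage rate fitted by regression over a 30 min kinetic read; 0% = proteasome plus Ub-AMC and 100% = Ub-AMC without proteasome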
* hit, by the source's call; x = not tested or not shown; ! = a repeat was not active. This is a sample that favours compounds with a hit; in the whole collection about 2.3% have one here.

SMILES | PP5 inh | PREPL inhibitor | Fh CTSL1 inh | PP1 counter | UCH37 DUB inh | UBC13 polyUb | UCH37 confirm
CCCCn1c(SCC(=O)Nc2cc(C)on2)nc2ccsc2c1=O | 3 | 12 | -10 | -2 | 2 | 6 | x
CC1(C)C2CC=C(C=NNC(=O)c3ccc(Cl)cc3)C1C2 (stereo not drawn) | x | x | x | x | 1 | x | x
CC(=NNC(=O)COc1ccc(C)cc1[N+](=O)[O-])c1ccc2c(c1)OCCO2 | x | x | x | x | 6 | x | x
O=C(O)CC1S/C(=N/N=Cc2ccc(-c3ccccc3[N+](=O)[O-])o2)NC1=O (stereo not drawn) | x | x | x | x | 26* | x | 28
CCCCNC1=CC(=O)C(=O)c2ccccc21 | 2 | 4 | 2 | 1 | 49* | -133 | 37
COCCNC(=O)/C(C#N)=C/c1ccc(N2CCOCC2)o1 | 6 | 4 | 6 | 13 | 38* | -166 | 36
Cc1ccccc1NS(=O)(=O)c1cc(C(=O)NCCC2=CCCCC2)ccc1Cl | 3 | 10 | -1 | 1 | 55* | 6 | 47
Cc1[nH][nH]c(=O)c1C(c1ccc(-c2ccc(Cl)c(Cl)c2)o1)c1c(C)[nH][nH]c1=O | 0 | 13 | 4 | 2 | 42* | -24 | 27
O=C(NN=Cc1coc2ccccc2c1=O)c1ccncc1 | x | x | x | x | -29 | x | x
COCCCNC(=S)NNC(=O)c1ccc2c(c1)OCO2 | -1 | 1 | 1 | -2 | 37* | -11 | 22
Cc1ccc(C=NNC(=O)C(c2ccncc2)N2CCOCC2)cc1 (stereo not drawn) | x | x | x | x | 1 | x | x
CC(=NNC(=O)CN1CCCCC1)c1cccc([N+](=O)[O-])c1 | x | x | x | x | 2 | x | x
CC(CC1(O)C(=O)N(Cc2ccccc2)c2ccccc21)=NO (stereo not drawn) | x | x | x | x | 2 | x | x
CC1CCCC(NC(=O)COC(=O)c2ccc([N+](=O)[O-])s2)C1C (stereo not drawn) | x | 2 | x | x | 78* | -8 | 85*
COC(=O)c1ccccc1NC1=C/C(=N\S(=O)(=O)c2cccs2)c2ccccc2C1=O | 7 | 24 | 52* | 1 | 30* | -66 | 55*!
COC(CNC(=O)C1CCN(C(=O)c2cc3oc(C)cc3n2Cc2c(F)cccc2Cl)CC1)OC | 3 | 42 | -1 | -2 | 2 | -1 | x
FC(F)(F)C1=Nc2cccc3cccc(c23)N1 | x | x | x | x | 57* | -46 | 4
CCCOc1ccc(CC(=O)NN=Cc2ccc(F)cc2)cc1 | x | x | x | x | 2 | x | x
COc1ccc(O)c(C=NNC(=S)Nc2cccnc2)c1 | x | x | x | x | -117 | x | x
Cc1ccccc1-n1c(SCC(=O)NN=Cc2ccccc2OCC(=O)O)nc2ccccc2c1=O | x | x | x | x | 5 | x | x
N#CC1=C(N)NC(SCC(=O)Nc2ccccc2)=C(C#N)C12CCCC2 | 2 | 1 | 0 | -1 | 38* | 0 | 34
O=C(CCN1C(=O)/C(=C/c2ccc(F)cc2)SC1=S)NC1C=CS(=O)(=O)C1 (stereo not drawn) | -1 | 17 | 4 | 0 | 8 | -5 | x
COC(=O)c1ccc(COc2ccc(C=NO)cc2OC)o1 | x | x | x | x | 3 | x | x
O=C(O)c1cccc(NN=Cc2cccc3ccccc23)c1 | x | x | x | x | 1 | x | x
CCOC(=O)C1=CC[C@@H](c2ccccc2Cl)N(S(=O)(=O)c2ccc(C)cc2)[C@H]1C(=O)OCC | 2 | 1 | x | -1 | 38* | 8 | -9
SMILES | PP5 inh | PREPL inhibitor | Fh CTSL1 inh | PP1 counter | UCH37 DUB inh | UBC13 polyUb | UCH37 confirm
CN1CCC/C1=C/C=C1\SC(=S)NC1=O | 4 | -10 | 10 | 2 | 35* | x | 34
Cc1ccc(S(=O)(=O)N(CC(=O)NN=Cc2cccc(C)c2)c2cccc3cccnc23)cc1 | x | x | x | x | 1 | x | x
C=CCOc1ccc(C2/C(=C(/O)c3ccc(OC)cc3)C(=O)C(=O)N2CCN2CCNCC2)cc1 (stereo not drawn) | -1 | 0 | -3 | 4 | 55* | 2 | 7
Cc1occc1C(=O)NN=C/C=C/c1ccccc1 | x | x | x | x | 11 | x | x
O=C(O)c1cccc(NC2=C(N3CCOCC3)C(=O)c3ccccc3C2=O)c1 | 5 | -4 | 50* | 3 | 28* | -22 | 14
O=C(CN1C(=O)S/C(=C\c2cccs2)C1=O)Nc1ccc(C(=O)O)c(O)c1 | 1 | -3 | 6 | 2 | 13 | x | x
COc1ccc(C(C[N+](=O)[O-])c2c(C)[nH]n(-c3ccccc3)c2=O)cc1 (stereo not drawn) | 9 | 3 | 98* | 0 | 77* | -70 | 7
Cc1c(NC(=O)C(C)OC(=O)c2ccc([N+](=O)[O-])s2)c(=O)n(-c2ccccc2)n1C (stereo not drawn) | 0 | 24 | 28* | -3 | 77* | -22 | 27
CN(C)C=Nc1nccc(-c2cccs2)n1 | x | x | x | x | -28 | x | x
COc1ccc(N(CC(=O)NN=Cc2ccc(OC)cc2OC)S(=O)(=O)c2ccccc2)cc1 | x | x | x | x | 2 | x | x
CC(Cn1nnc2ccccc21)=NOC(=O)c1cc(F)c(F)cc1Cl | x | x | x | x | 3 | x | x
NC(=O)CC(NC(=O)Cc1ccc(Cl)cc1)c1ccc(NCCc2ccccc2F)c([N+](=O)[O-])c1 (stereo not drawn) | -1 | -89 | 2 | 12 | 48* | -14 | 2
O=C1C=C(Nc2ccccc2)c2ccccc2C1=O | x | x | x | x | 65* | -287 | 43
CC(=O)OCN(C#N)c1nc(N(C)C)nc(N(C)C)n1 | 1 | -4 | -23 | -1 | 6 | 0 | x
NS(=O)(=O)c1ccc(Nc2ccc([N+](=O)[O-])c3nonc23)cc1 | 3 | 9 | 7 | 2 | 26* | -460 | 5
CN1CCN(C2=C(Cl)C(=O)c3ccccc3C2=O)CC1 | x | x | x | x | 97* | x | 97*
CSc1sccc1C=NO | x | x | x | x | 3 | x | x
CCc1nnc(NS(=O)(=O)c2ccc(Nc3ccc([N+](=O)[O-])c4nonc34)cc2)s1 | 2 | 5 | 1 | 3 | 35* | -235 | 31
CCN1/C(=C\C=C(C(C)=O)C(C)=O)Sc2ccccc21 | 7 | -5 | 11 | -2 | 39* | -429 | 39
CC(=NNC(=O)c1cc(C)oc1C)c1ccc(C)c([N+](=O)[O-])c1 | x | x | x | x | 3 | x | x
CCCCCCCN1C(Nc2ccccc2)=NC[C@@H]1Cc1ccccc1 | 1 | 9 | 2 | 2 | 0 | 36 | x
COc1ccccc1C=NNc1nc(C)cc(C)n1 | x | x | x | x | 7 | x | x
CC1=NNC(=O)C1CC(=O)NN=C/C(Br)=C/c1ccccc1 (stereo not drawn) | x | x | x | x | 6 | x | x
NC(=O)c1sc2nc3c(c(-c4ccco4)c2c1N)CCC3 | 2 | 31 | 0 | 0 | 8 | 17 | x
CC(C)(C)c1ccc(C2CC2C(=O)NN=Cc2cc3ccccc3nc2Cl)cc1 (stereo not drawn) | x | x | x | x | 5 | x | x
Cc1ccc(NC2C(=O)NC(=O)NC2=O)cc1 | x | x | x | x | 80* | x | -2
CC(=O)N(N=C1Sc2ccccc2C1=O)c1cccc(C)c1 | x | x | x | x | 81* | x | 72*
CN(C[C@H](c1ccccc1)N(C[C@H](Cc1ccccc1)N(CCc1ccccc1)N=O)N=O)N=O | 0 | 4 | 4 | 3 | 37* | -8 | 9
Cc1cccc(N(C(=O)c2snc(C(N)=O)c2N)C(C(=O)NC2CCCC2)c2ccncc2)c1 (stereo not drawn) | 0 | -4 | 3 | 5 | -64 | 25 | x
CCc1cc2c(nc1CC)CCN(CC/C(C)=N/OC[C@H]1O[C@H](c3ccccc3)C=C[C@@H]1Oc1ccc(OC)cc1)C2 | x | x | x | x | x | 7 | x
